In assay [1] the test system is Mus musculus. The assay can be described thus: Antiinflammatory activity in mouse assessed as inhibition of xylene-induced ear edema at 100 mg/kg, ip after 0.5 hrs relative to control. The format is functional. To be noted: route intraperitoneal. An outline of the steps:
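Kunming mice, 20-25 g, 10 per group. Freshly prepared DMSO solution given i.p. at 0.05 mL/20 g; vehicle-only (DMSO) controls. Xylene ear edema test run 0.5 h after dosing; mice killed 30 min after xylene, 7 mm plugs cut from treated and untreated ears, and edema taken as the plug weight difference. Reported as % edema reduction versus vehicle.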

In assay [2] the test system is Mus musculus. The assay can be described thus: Antiinflammatory activity in mouse assessed as inhibition of xylene-induced ear edema at 50 mg/kg, po administered 3 hrs before xylene challenge measured after 3 hrs post dose. The format is functional. An outline of the steps: (§1)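 Kunming mice, 20-25 g, 10 per group. Compound homogenized in 0.5% CMC-Na and given orally at 0.2 mL/10 g; vehicle controls got 0.5% CMC-Na. Xylene applied 1, 2, 3, 4, 5 or 24 h after dosing (3 h for 50 and 100 mg/kg). Killed 30 min later; 7 mm ear plugs weighed, treated minus untreated. Result given as % edema reduction versus CMC-Na controls.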

In assay [3] the test system is Mus musculus. Description: Antiinflammatory activity in mouse assessed as inhibition of xylene-induced ear edema at 200 mg/kg, po administered 5 hrs before xylene challenge measured after 3 hrs post dose. The format is functional. An outline of the steps:
as §1

Assay [4] has as its system Mus musculus. Description: Antiinflammatory activity in mouse assessed as inhibition of xylene-induced ear edema at 200 mg/kg, po administered 3 hrs before xylene challenge measured after 3 hrs post dose. Format: functional. An outline of the steps: as §1
Assay [5] concerns Mus musculus. The assay can be described thus: Antiinflammatory activity in mouse assessed as inhibition of xylene-induced ear edema at 100 mg/kg, po administered 3 hrs before xylene challenge measured after 3 hrs post dose. Format: functional. An outline of the steps:
as §1

Assay [6] relates to Mus musculus. Description: Antiinflammatory activity in mouse assessed as inhibition of xylene-induced ear edema at 200 mg/kg, po administered 4 hrs before xylene challenge measured after 3 hrs post dose. Format: functional. An outline of the steps:
as §1

Assay [7] deals with Mus musculus. The assay can be described thus: Antiinflammatory activity in mouse assessed as inhibition of xylene-induced ear edema at 200 mg/kg, po administered 2 hrs before xylene challenge measured after 3 hrs post dose. Format: functional. An outline of the steps: as §1
In assay [8] the test system is Mus musculus. The assay can be described thus: Antiinflammatory activity in mouse assessed as inhibition of xylene-induced ear edema at 200 mg/kg, po administered 1 hr before xylene challenge measured after 3 hrs post dose. The format is functional. An outline of the steps:
as §1

Assay [9] deals with Mus musculus. Description: Antiinflammatory activity in mouse assessed as inhibition of xylene-induced ear edema at 200 mg/kg, po administered 24 hrs before xylene challenge measured after 3 hrs post dose. The format is functional. An outline of the steps:
as §1

Assay [10] concerns Mus musculus. The assay can be described thus: Antiinflammatory activity in mouse assessed as inhibition of xylene-induced ear edema at 200 mg/kg, po administered 1 to 24 hrs before xylene challenge measured after 4 hrs post dose. The format is functional, organism-based. Further details: dose 200 mg/kg. An outline of the steps: as §1

Each structure is given as a SMILES string. Activity calls are given as the source filed them. The rule behind the calls is not given here.

For `Nc1cccc(Oc2nn3c(N)nnc3c3ccccc23)c1`, in the assay on Mus musculus [1], the inhibition in vivo at 100 mg/kg stood at 68%.

For the molecule `Cc1cccc(Oc2nn3c(N)nnc3c3ccccc23)c1`, in the assay with Mus musculus [1], the inhibition in vivo at 100 mg/kg worked out at 68%.

Regarding `Nc1ccc(Oc2nn3c(N)nnc3c3ccccc23)cc1`, the inhibition in vivo at 50 mg/kg in the assay with Mus musculus [2] came to 22.8%. Besides, the inhibition in vivo at 200 mg/kg turned out to be 55.9% in the assay with Mus musculus [3]; 84.3% in the assay with Mus musculus [4]; 80.6% in the assay on Mus musculus [6]; 81.3% with Mus musculus [7]; 60.5% with Mus musculus [8]; 18.9% in the assay with Mus musculus [9]. The inhibition in vivo at 100 mg/kg worked out at 83% with Mus musculus [1] and 37.9% with Mus musculus [5].

For the molecule `COc1ccc(Oc2nn3c(N)nnc3c3ccccc23)cc1`, the inhibition in vivo at 100 mg/kg with Mus musculus [1] was 44%.

For the molecule `Cc1ccc(Oc2nn3c(N)nnc3c3ccccc23)cc1`, the inhibition in vivo at 100 mg/kg in the assay on Mus musculus [1] came to 52.7%.

Consider `Nc1nnc2c3ccccc3c(Oc3cccc(Cl)c3)nn12`, for which, in the assay on Mus musculus [1], the inhibition in vivo at 100 mg/kg came to 68.8%.

With `Nc1nnc2c3ccccc3c(Oc3ccccc3Cl)nn12`, the inhibition in vivo at 50 mg/kg with Mus musculus [2] turned out to be 30.8%. Further, the inhibition in vivo at 200 mg/kg came to 57.2% in the assay with Mus musculus [3]; 75% in the assay on Mus musculus [4]; 64.1% in the assay on Mus musculus [6]; 59% in the assay with Mus musculus [7]; 52.7% with Mus musculus [8]; 8.24% with Mus musculus [9]. Moreover, the inhibition entry with Mus musculus [10] is “Active”. For the same molecule, the inhibition in vivo at 100 mg/kg stood at 81.2% in the assay with Mus musculus [1] and 46.7% in the assay with Mus musculus [5].

As for `Nc1nnc2c3ccccc3c(Oc3ccc(F)cc3)nn12`, in the assay with Mus musculus [1], the inhibition in vivo at 100 mg/kg came to 48.8%.

For `Nc1nnc2c3ccccc3c(Oc3ccc(Cl)cc3Cl)nn12`, in the assay on Mus musculus [1], the inhibition in vivo at 100 mg/kg was 40.4%.

Turning to `CCCCCCCOc1nn2c(N)nnc2c2ccccc12`, the inhibition in vivo at 100 mg/kg in the assay with Mus musculus [1] was 65.7%.

On to `CCCCOc1nn2c(N)nnc2c2ccccc12`, for which the inhibition in vivo at 100 mg/kg with Mus musculus [1] was 67.6%.

As to `Nc1nnc2c3ccccc3c(Oc3ccccc3)nn12`, in the assay on Mus musculus [1], the inhibition in vivo at 100 mg/kg worked out at 55%.

Take `Nc1nnc2c3ccccc3c(Oc3ccc(Cl)cc3)nn12`: the inhibition in vivo at 100 mg/kg in the assay with Mus musculus [1] was 75%.

For the molecule `Nc1ccccc1Oc1nn2c(N)nnc2c2ccccc12`, in the assay on Mus musculus [1], the inhibition in vivo at 100 mg/kg stood at 38.4%.

As for `CCCCCCCCOc1nn2c(N)nnc2c2ccccc12`, in the assay with Mus musculus [1], the inhibition in vivo at 100 mg/kg was 58%.

As for `Cc1ccccc1Oc1nn2c(N)nnc2c2ccccc12`, the inhibition in vivo at 100 mg/kg in the assay with Mus musculus [1] was determined as 68.3%.

Turning to `CC(C)Cc1ccc(C(C)C(=O)O)cc1` (centres undefined) [IBUPROFEN], the inhibition in vivo at 200 mg/kg in the assay on Mus musculus [3] worked out at 23.4%; in the assay with Mus musculus [4], 64.6%; in the assay on Mus musculus [6], 36.3%; in the assay with Mus musculus [7] it was 38.6%; with Mus musculus [8] it was 29.6%; in the assay on Mus musculus [9] it was 13.2%. Further, the results for the inhibition in vivo at 100 mg/kg in the assay with Mus musculus [1] and with Mus musculus [5] were 61.2% and 26.9%, respectively.

Consider `CC(C)Oc1nn2c(N)nnc2c2ccccc12`, for which the inhibition in vivo at 100 mg/kg in the assay on Mus musculus [1] was 39.4%.

On to `CCCCCCOc1nn2c(N)nnc2c2ccccc12`, for which, in the assay with Mus musculus [1], the inhibition in vivo at 100 mg/kg was 39.5%.

`Nc1nnc2c3ccccc3c(Oc3ccc(Br)cc3)nn12`: the inhibition in vivo at 100 mg/kg with Mus musculus [1] stood at 48.4%.
